Assay results gathered from unrelated publications.
Lines come from different studies, so protocols differ.
Target: Serine/threonine-protein kinase Nek9 (NEK9, Homo sapiens, UniProt Q8TD19)
One construct used (Q8TD19 1-979): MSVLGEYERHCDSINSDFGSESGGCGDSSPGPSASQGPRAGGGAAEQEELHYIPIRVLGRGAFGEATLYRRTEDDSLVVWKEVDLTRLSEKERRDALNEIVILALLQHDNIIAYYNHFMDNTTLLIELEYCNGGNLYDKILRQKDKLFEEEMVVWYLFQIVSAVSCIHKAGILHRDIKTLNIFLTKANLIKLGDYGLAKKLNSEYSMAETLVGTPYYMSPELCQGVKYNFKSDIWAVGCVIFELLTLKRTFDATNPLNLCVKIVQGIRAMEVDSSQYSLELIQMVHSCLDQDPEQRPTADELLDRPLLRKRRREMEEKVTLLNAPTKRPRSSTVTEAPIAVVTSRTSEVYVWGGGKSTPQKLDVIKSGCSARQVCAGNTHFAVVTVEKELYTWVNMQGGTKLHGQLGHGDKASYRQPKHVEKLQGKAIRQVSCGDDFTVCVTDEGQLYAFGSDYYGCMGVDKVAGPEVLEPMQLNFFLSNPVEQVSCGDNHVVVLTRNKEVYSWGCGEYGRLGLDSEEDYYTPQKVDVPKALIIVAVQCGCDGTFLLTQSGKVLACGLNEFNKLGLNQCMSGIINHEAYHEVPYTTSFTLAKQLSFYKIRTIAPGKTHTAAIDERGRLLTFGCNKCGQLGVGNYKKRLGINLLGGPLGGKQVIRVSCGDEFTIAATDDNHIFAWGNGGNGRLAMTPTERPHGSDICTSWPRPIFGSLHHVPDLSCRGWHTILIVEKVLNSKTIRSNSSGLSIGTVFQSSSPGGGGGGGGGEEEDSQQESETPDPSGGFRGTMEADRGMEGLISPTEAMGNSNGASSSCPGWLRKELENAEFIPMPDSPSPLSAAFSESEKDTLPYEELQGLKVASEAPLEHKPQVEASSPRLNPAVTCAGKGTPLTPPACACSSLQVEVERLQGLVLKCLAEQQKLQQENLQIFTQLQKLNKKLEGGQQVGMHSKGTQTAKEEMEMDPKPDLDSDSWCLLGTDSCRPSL

N[C@H]1CCN(c2nccc(-c3cnn4ncccc34)n2)C1 — remaining binding (binding; 1 µM): 100%
Cc1ccc(C(=O)Nc2ccc(CN3CCN(C)CC3)c(C(F)(F)F)c2)cc1C#Cc1cnc2cccnn12 — remaining activity (enzyme activity, inhibitor; 23.5 nM): 100%
CC(C)(O)[C@H]1CC[C@H](Nc2ccc3ncc(-c4cccc(C(F)(F)F)c4)n3n2)CC1 — remaining activity (enzyme activity, inhibitor; 1 µM): 79.5%
CCCS(=O)(=O)Nc1ccc(F)c(C(=O)c2c[nH]c3ncc(-c4ccc(Cl)cc4)cc23)c1F — inhibition (enzyme activity, inhibitor; 1 µM): < 10%
COc1cc2ncnc(Nc3ccc(Oc4ccccc4)cc3C)c2cc1OC — inhibition (enzyme activity, inhibitor; 1 µM): -2%
O=C(NS(=O)(=O)c1ccc(NCC2CCOCC2)c([N+](=O)[O-])c1)c1ccc(N2CCN(Cc3ccc(C(F)(F)F)cc3-c3ccc(Cl)cc3)CC2)cc1Oc1cnc2[nH]ccc2c1 — remaining binding (cell-free assay, competition with immobilised ligand; 1 µM): 100%
CC(C)(C)c1nc(-c2cccc(NS(=O)(=O)c3c(F)cccc3F)c2F)c(-c2ccnc(N)n2)s1 — remaining activity (enzyme activity, inhibitor, radiometric; 1 µM): 106%
Oc1cccc(-c2nc(N3CCOCC3)c3oc4ncccc4c3n2)c1 — remaining signal (cell-free assay; 0.5 µM): 99.3%
O=c1nc(-c2ccccn2)sc2ccccc12 — remaining binding (binding, competition with immobilised ligand; 1 µM): 96%
CC/C(=N\NC(=O)NCc1cccc(O)c1)c1ccc(O)c(C)c1O — inhibition (enzyme activity, inhibitor; 0.1 µM): -2.8%
Cc1ccc(NC(=O)c2ccc(C)c(C(F)(F)F)c2)cc1C#Cc1nn(C2CCC(O)CC2)c2ncnc(N)c12 (centres unmarked) — remaining signal (cell-free assay; 10 µM): 59%
O=C1Nc2ccc(Cl)cc2C1=Cc1cc(Cl)c(O)c(Cl)c1 — remaining signal (cell-free assay; 0.5 µM): 103%
Cc1nc(N2CC[C@@H](O)C2)ncc1-c1cc(C(F)(F)F)cc2[nH]ncc12 — remaining binding (binding, competition with immobilised ligand; 1 µM): 96%
CNC(=O)c1cc(Oc2ccc(NC(=O)Nc3ccc(Cl)c(C(F)(F)F)c3)cc2)ccn1 — remaining signal (cell-free assay; 0.5 µM): 95.4%
O=C(NCc1ncc(C(F)(F)F)cc1Cl)c1ccc2c(c1)C1(CCS(=O)(=O)CC1)[C@H](C1CC1)N2S(=O)(=O)c1ccc(F)cc1 — remaining binding (cell-free assay, competition with immobilised ligand; 1 µM): 100%
Clc1ccc(Nc2nnc(Cc3ccncc3)c3ccccc23)cc1 — remaining signal (cell-free assay; 0.5 µM): 98.4%
CNCc1ccccc1-c1csc([C@H](C)Nc2nc(C)nc3cc(OC)c(OC)cc23)c1 — remaining binding (cell-free assay, competition with immobilised ligand; 1 µM): 100%
